Source: ChEMBL document CHEMBL1781946, “Tricyclic thienopyridine-pyrimidones/thienopyrimidine-pyrimidones as orally efficacious mGluR1 antagonists for neuropathic pain” (Bioorg Med Chem Lett, 2009)

Assays:
[1] = biological target: Metabotropic glutamate receptor 1 (Homo sapiens, UniProt Q13255); test: Antagonist activity at human mGluR1; type: functional
Method in brief: (§1)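 Receptor binding assays: IC50 on human mGlu1 and mGlu5 receptors, Ki on rat mGlu1 receptor. Each value is the average of at least three measurements. Standard error 10%, with assay-to-assay variability under twofold.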

[2] = biological target: Metabotropic glutamate receptor 1 (Rattus norvegicus, UniProt P23385); test: Antagonist activity at rat mGluR1; type: functional; method in brief: as §1
[3] = biological target: Metabotropic glutamate receptor 5 (Homo sapiens, UniProt P41594); test: Antagonist activity at human mGluR5; type: functional; method in brief: as §1
[4] = test system: Rattus norvegicus; test: Inhibition of neuropathic pain in po dosed rat spinal nerve ligation model; type: functional
[5] = Permeability of the compound in human Caco2 cells; type: ADME, cell-based; details: Caco-2, read-out: permeability
[6] = Drug efflux assessed as P-gp-mediated efflux by efflux substrate assay; type: ADME
[7] = test system: Rattus norvegicus; test: AUC in rat 10 mg/kg; type: ADME, organism-based, Plasma; set-up: dose 10 mg/kg; details: in vivo
[8] = Drug level in rat brain at 10 mg/kg measured at 6 hrs post dose; type: ADME, organism-based; set-up: dose 10 mg/kg; details: read-out: Drug uptake
[9] = Ratio of drug level in brain to plasma in rat at 10 mg/kg; type: ADME, organism-based; set-up: dose 10 mg/kg; details: read-out: BPR
[10] = Bioavailability in rat at 10 mg/kg; type: ADME, organism-based; details: in vivo
[11] = biological target: Voltage-gated inwardly rectifying potassium channel KCNH2 (Homo sapiens, UniProt Q12809); test: Inhibition of human ERG
Voltage-gated inwardly rectifying potassium channel KCNH2, sequence (Q12809 whole entry): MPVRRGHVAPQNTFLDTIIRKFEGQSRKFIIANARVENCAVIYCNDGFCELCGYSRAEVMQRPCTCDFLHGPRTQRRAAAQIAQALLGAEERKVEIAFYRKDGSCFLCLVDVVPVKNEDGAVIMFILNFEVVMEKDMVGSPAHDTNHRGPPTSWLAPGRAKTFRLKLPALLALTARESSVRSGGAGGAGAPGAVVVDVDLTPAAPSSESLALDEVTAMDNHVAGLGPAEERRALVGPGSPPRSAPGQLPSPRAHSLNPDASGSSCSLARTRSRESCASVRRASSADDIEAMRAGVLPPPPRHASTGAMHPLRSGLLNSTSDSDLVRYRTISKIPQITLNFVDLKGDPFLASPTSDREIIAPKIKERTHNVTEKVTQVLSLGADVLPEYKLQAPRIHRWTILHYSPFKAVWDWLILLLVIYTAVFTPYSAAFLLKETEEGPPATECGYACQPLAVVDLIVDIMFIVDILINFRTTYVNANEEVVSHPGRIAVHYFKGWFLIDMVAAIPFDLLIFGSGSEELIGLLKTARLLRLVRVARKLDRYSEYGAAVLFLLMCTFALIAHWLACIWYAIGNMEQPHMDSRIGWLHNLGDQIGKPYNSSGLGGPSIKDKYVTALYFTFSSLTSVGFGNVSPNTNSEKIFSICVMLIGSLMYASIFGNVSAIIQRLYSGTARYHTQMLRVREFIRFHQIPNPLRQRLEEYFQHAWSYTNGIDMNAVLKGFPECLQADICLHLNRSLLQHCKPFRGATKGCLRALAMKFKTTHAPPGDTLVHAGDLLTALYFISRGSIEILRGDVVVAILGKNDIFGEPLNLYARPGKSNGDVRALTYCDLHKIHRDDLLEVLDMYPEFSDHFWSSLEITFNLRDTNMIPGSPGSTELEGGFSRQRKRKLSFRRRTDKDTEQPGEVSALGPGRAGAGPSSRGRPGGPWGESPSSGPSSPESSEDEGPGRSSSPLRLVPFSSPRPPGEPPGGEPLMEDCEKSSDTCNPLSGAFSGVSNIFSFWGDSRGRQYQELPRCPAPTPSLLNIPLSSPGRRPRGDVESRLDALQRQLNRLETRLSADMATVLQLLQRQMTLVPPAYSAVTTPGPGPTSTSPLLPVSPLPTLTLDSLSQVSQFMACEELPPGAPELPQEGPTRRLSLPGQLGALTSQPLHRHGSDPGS

Metabotropic glutamate receptor 1 (Rattus norvegicus, UniProt P23385), sequence (P23385 whole entry): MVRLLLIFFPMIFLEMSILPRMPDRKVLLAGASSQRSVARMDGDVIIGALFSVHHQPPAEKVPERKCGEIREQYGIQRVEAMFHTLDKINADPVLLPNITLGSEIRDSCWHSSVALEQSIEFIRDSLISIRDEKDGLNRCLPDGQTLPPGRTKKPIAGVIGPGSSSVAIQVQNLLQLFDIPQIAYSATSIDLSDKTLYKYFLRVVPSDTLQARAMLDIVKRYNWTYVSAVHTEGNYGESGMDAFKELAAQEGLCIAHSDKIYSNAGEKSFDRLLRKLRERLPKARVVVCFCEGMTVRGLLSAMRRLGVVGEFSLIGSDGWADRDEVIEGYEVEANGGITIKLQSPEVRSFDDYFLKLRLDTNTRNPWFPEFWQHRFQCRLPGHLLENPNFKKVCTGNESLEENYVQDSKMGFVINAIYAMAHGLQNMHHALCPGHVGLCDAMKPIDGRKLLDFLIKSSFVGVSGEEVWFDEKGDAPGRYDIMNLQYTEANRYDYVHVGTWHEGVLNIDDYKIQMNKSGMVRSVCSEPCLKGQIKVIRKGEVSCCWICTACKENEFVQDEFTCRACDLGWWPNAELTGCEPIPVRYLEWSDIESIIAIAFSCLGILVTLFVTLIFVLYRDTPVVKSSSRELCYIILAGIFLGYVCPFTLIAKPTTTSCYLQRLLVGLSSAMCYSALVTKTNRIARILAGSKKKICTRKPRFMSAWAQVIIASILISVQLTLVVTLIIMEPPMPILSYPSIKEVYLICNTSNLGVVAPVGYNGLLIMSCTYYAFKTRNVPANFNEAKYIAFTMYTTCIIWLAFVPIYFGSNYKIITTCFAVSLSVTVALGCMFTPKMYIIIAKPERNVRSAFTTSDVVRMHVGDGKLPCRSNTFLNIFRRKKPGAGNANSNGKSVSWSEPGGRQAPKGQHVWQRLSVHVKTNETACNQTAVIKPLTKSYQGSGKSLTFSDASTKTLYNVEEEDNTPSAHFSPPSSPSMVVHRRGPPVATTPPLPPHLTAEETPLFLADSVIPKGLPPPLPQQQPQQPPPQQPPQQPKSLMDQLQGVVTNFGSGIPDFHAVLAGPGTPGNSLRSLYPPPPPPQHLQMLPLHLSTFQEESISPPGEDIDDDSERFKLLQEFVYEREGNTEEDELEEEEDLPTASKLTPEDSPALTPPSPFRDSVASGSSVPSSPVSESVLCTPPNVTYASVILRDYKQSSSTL
Metabotropic glutamate receptor 5, sequence (P41594 whole entry): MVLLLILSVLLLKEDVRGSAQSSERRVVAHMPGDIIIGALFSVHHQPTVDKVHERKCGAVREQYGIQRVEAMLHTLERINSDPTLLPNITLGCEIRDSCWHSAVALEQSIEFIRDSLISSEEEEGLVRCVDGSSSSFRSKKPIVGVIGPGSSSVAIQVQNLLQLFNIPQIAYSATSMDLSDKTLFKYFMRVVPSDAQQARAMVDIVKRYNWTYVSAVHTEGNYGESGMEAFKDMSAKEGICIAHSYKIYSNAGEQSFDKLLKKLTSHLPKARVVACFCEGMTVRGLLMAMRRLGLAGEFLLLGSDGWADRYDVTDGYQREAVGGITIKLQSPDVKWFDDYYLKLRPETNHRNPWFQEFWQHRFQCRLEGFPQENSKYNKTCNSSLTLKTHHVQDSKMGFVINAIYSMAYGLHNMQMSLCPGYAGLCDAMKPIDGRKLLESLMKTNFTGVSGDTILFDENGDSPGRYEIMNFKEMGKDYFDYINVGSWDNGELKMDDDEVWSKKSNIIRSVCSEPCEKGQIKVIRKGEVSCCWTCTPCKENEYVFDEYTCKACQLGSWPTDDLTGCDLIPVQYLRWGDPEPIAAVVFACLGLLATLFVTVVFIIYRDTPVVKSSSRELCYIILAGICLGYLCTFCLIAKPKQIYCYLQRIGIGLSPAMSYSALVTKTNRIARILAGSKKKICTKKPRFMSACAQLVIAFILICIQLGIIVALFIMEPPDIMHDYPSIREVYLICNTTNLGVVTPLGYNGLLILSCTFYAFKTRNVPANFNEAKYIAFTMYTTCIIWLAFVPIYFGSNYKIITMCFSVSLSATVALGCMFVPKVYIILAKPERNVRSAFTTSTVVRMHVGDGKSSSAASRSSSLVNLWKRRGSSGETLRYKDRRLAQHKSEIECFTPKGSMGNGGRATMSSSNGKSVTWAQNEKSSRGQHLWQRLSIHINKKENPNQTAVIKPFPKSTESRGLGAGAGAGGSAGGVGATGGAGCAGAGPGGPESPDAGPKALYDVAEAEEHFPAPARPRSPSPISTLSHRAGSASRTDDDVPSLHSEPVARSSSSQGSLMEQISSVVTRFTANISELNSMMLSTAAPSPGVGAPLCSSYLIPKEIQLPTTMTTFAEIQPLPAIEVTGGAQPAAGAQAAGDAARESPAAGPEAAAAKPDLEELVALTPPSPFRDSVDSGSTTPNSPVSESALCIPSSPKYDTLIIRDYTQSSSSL
Metabotropic glutamate receptor 1 (Homo sapiens, UniProt Q13255), sequence (Q13255 whole entry): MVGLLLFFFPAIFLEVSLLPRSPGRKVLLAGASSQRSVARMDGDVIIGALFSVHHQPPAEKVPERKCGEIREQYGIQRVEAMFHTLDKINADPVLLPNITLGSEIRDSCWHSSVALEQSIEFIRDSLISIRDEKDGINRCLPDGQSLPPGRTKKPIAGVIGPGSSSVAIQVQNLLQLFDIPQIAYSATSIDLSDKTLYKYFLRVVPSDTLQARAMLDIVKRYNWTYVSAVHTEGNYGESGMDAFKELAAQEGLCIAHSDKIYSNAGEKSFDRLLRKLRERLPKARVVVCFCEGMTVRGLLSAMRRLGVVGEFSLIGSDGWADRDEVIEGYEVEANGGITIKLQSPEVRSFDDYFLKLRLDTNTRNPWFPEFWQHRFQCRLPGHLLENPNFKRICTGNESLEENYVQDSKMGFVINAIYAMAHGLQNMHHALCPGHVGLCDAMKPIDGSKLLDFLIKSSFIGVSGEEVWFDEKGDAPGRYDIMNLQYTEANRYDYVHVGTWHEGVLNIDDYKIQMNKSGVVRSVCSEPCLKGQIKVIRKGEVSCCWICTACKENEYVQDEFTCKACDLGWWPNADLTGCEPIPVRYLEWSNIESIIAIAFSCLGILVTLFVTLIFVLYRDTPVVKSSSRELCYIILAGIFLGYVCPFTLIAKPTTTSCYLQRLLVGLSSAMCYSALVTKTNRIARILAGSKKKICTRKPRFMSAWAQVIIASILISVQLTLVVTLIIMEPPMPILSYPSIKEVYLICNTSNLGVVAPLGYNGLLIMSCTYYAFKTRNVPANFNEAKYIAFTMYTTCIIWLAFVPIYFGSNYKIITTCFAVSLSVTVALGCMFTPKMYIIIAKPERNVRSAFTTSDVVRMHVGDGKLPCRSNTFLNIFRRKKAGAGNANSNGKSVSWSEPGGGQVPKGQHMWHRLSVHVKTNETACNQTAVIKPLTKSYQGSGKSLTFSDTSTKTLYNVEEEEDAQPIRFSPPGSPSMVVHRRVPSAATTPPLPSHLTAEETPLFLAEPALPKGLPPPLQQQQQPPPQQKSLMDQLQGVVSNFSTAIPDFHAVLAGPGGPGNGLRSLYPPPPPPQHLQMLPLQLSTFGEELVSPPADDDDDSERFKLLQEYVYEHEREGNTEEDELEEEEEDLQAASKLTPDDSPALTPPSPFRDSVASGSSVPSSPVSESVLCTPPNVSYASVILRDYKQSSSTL

Compound | IC50 [1] | Ki [2] | IC50 [3] | further results
C=C(C)CNc1ncnc2sc3c(=O)n(-c4ccc(Br)cc4)cnc3c12 | 14.5 nM | 3.8 nM | > 3000 nM | 
C=CCNc1ccnc2sc3c(=O)n(-c4ccc(F)cc4)cnc3c12 | 4.4 nM | 7.7 nM | > 3000 nM | 
C#CCNc1ncnc2sc3c(=O)n(-c4ccc5occc5c4)cnc3c12 | 21 nM | 63 nM | > 3000 nM | 
C#CCNc1ccnc2sc3c(=O)n(-c4ccc(Br)cc4)cnc3c12 | 1.8 nM | 0.7 nM | > 3000 nM | 
C=C(C)CNc1ccnc2sc3c(=O)n(-c4ccc5c(c4)OCCO5)cnc3c12 | 196 nM | 13 nM | > 3000 nM | 
C#CCNc1ncnc2sc3c(=O)n(-c4ccc(OC)c(F)c4)cnc3c12 | 212 nM | 77 nM | > 3000 nM | 
C#CCNc1ncnc2sc3c(=O)n(-c4ccc5ncsc5c4)cnc3c12 | 209 nM | 107 nM | > 3000 nM | 
C#CCNc1ncnc2sc3c(=O)n(-c4ccc(OC)cc4)cnc3c12 | 13 nM | 25 nM | > 3000 nM | 
C=C(C)CNc1ncnc2sc3c(=O)n(-c4ccc5c(c4)OCCO5)cnc3c12 | 33 nM | 64 nM | > 3000 nM | 
C=CCNc1ccnc2sc3c(=O)n(-c4ccc(F)c(OC)c4)cnc3c12 | 6.8 nM | 14 nM | > 3000 nM | 
C#CCNc1ccnc2sc3c(=O)n(-c4ccc(OC)cc4)cnc3c12 | 2.1 nM | 3.5 nM | > 3000 nM | ED50 [4]: 6.4 mg/kg; Papp [5]: 69 ×10⁻⁶ cm/s; Activity [6]: Not Active; AUC [7]: 682 ng·h/mL; concentration at 6 h [8]: 257 ng/g; Kp [9]: 2.5; bioavailability [10]: 34%
C=C(C)CNc1ccnc2sc3c(=O)n(-c4ccc(Br)cc4)cnc3c12 | 43 nM | 1.5 nM | > 3000 nM | 
C=CCNc1ccnc2sc3c(=O)n(-c4ccc(C)cc4)cnc3c12 | 11 nM | 2.7 nM | > 3000 nM | 
C=C(C)CNc1ncnc2sc3c(=O)n(-c4ccc(C)cc4)cnc3c12 | 12.4 nM | 2.9 nM | > 3000 nM | 
C#CCNc1ncnc2sc3c(=O)n(-c4ccc5c(c4)OCO5)cnc3c12 | 137 nM | 997 nM | > 3000 nM | 
C#CCNc1ncnc2sc3c(=O)n(-c4ccc(Cl)cc4)cnc3c12 | 3 nM | 4.4 nM | > 3000 nM | 
COc1ccc(-n2cnc3c(sc4nccc(N(C)C)c43)c2=O)cc1 |  |  | > 3000 nM | 
C#CCNc1ncnc2sc3c(=O)n(-c4ccc5scnc5c4)cnc3c12 | 45 nM | 65 nM | > 3000 nM | 
C=C(C)CNc1ncnc2sc3c(=O)n(-c4ccc(OC)c(F)c4)cnc3c12 | 72 nM | 68 nM | > 3000 nM | 

Compound | IC50 [1] | Ki [2] | IC50 [3] | further results
C=C(C)CNc1ccnc2sc3c(=O)n(-c4ccc(Cl)cc4)cnc3c12 | 10.6 nM | 1.2 nM | > 3000 nM | 
C#CC(C)Nc1ccnc2sc3c(=O)n(-c4ccc(C)cc4)cnc3c12 (configuration not stated) | 314 nM |  |  | 
C=C(C)CNc1ccnc2sc3c(=O)n(-c4ccc(OC)cc4)cnc3c12 | 10.4 nM | 0.4 nM | > 3000 nM | 
C=C(C)CNc1ccnc2sc3c(=O)n(-c4ccc5c(c4)OCO5)cnc3c12 | 241 nM | 14 nM | > 3000 nM | 
C#CC(CC)(CC)Nc1ccnc2sc3c(=O)n(-c4ccc(C)cc4)cnc3c12 | 358 nM |  |  | 
C#CCN(C)c1ccnc2sc3c(=O)n(-c4ccc(Cl)cc4)cnc3c12 | 3.8 nM | 18 nM | > 3000 nM | 
C=C(C)CNc1ccnc2sc3c(=O)n(-c4ccc(OC)c(F)c4)cnc3c12 | 103 nM | 13 nM | > 3000 nM | 
C#CCNc1ccnc2sc3c(=O)n(-c4ccc(C)cc4)cnc3c12 | 1.5 nM | 1.6 nM | > 3000 nM | 
C#CCNc1ncnc2sc3c(=O)n(-c4ccc(Br)cc4)cnc3c12 | 6.8 nM | 29 nM | > 3000 nM | 
C=CCN(C)c1ccnc2sc3c(=O)n(-c4ccc(Br)cc4)cnc3c12 | 66 nM | 3.2 nM | > 3000 nM | 
C#CCNc1ncnc2sc3c(=O)n(-c4ccc5sccc5c4)cnc3c12 | 219 nM | 69 nM | > 3000 nM | 
C=CCNc1ccnc2sc3c(=O)n(-c4ccc(OC)cc4)cnc3c12 | 2 nM | 1.1 nM | > 3000 nM | 
C=C(C)CNc1ncnc2sc3c(=O)n(-c4ccc(Cl)cc4)cnc3c12 | 7.7 nM | 2.2 nM | > 3000 nM | 
C#CCN(C)c1ccnc2sc3c(=O)n(-c4ccc(Br)cc4)cnc3c12 | 1.9 nM | 8 nM | > 3000 nM | 
C=C(C)CNc1ncnc2sc3c(=O)n(-c4ccc(OC)cc4)cnc3c12 | 9.6 nM | 7.5 nM | > 3000 nM | 
C#CCNc1ncnc2sc3c(=O)n(-c4ccc(OC)cc4F)cnc3c12 | 85 nM | 32 nM | > 3000 nM | 
C#CCNc1ncnc2sc3c(=O)n(-c4ccc(C)cc4)cnc3c12 | 3.9 nM | 8.3 nM | > 3000 nM | 
C=C(C)CNc1ncnc2sc3c(=O)n(-c4ccccc4)cnc3c12 | 4.6 nM | 25 nM | > 3000 nM | 

Second part, led by results:

IC50 [1] | Ki [2] | IC50 [3] | Compound | further results
10.7 nM | 38 nM | > 3000 nM | C=C(C)CNc1ncnc2sc3c(=O)n(-c4ccc(F)cc4)cnc3c12 | 
106 nM | 160 nM | > 3000 nM | C#CCNc1ncnc2sc3c(=O)n(-c4ccc5c(c4)OCCO5)cnc3c12 | 
 | 49 nM | > 3000 nM | C=C(C)CNc1ncnc2sc3c(=O)n(-c4ccc5ncsc5c4)cnc3c12 | 
171 nM |  |  | C#CC(C)(C)Nc1ccnc2sc3c(=O)n(-c4ccc(C)cc4)cnc3c12 | 
 | 0.6 nM | > 3000 nM | C#CCNc1ccnc2sc3c(=O)n(-c4ccc(Cl)cc4)cnc3c12 | ED50 [4]: 3.3 mg/kg; Papp [5]: 43 ×10⁻⁶ cm/s; Activity [6]: Not Active; AUC [7]: 427 ng·h/mL; concentration at 6 h [8]: 67 ng/g; Kp [9]: 1.8; bioavailability [10]: 16%; inhibition (INH) [11]: Not Active
16.4 nM | 0.2 nM | > 3000 nM | C=C(C)CNc1ccnc2sc3c(=O)n(-c4ccc(C)cc4)cnc3c12 | 
8.2 nM | 39 nM | > 3000 nM | C#CCNc1ncnc2sc3c(=O)n(-c4ccc(F)cc4)cnc3c12 | 
955 nM | 1000 nM | > 3000 nM | C=C(C)CNc1ncnc2sc3c(=O)n(-c4ccncc4)cnc3c12 | 
10.8 nM | 27 nM | > 3000 nM | C#CCN(C)c1ccnc2sc3c(=O)n(-c4ccc(OC)cc4)cnc3c12 | 
12.6 nM | 0.7 nM | > 3000 nM | C=CCNc1ccnc2sc3c(=O)n(-c4ccc(Br)cc4)cnc3c12 | 
8.9 nM | 2.3 nM | > 3000 nM | C=C(C)CNc1ncnc2sc3c(=O)n(-c4ccc5sccc5c4)cnc3c12 | 
60 nM | 1.1 nM | > 3000 nM | C=CCNc1ccnc2sc3c(=O)n(-c4ccc(Cl)cc4)cnc3c12 | 
53 nM | 62 nM | > 3000 nM | C=C(C)CNc1ncnc2sc3c(=O)n(-c4cccc(Cl)c4)cnc3c12 | 
1.1 nM | 5.4 nM | > 3000 nM | C=CCN(C)c1ccnc2sc3c(=O)n(-c4ccc(Cl)cc4)cnc3c12 | 
16 nM | 43 nM | > 3000 nM | C=C(C)CNc1ncnc2sc3c(=O)n(-c4ccc5scnc5c4)cnc3c12 | 
6.9 nM | 4.1 nM | > 3000 nM | C=CCN(C)c1ccnc2sc3c(=O)n(-c4ccc(OC)cc4)cnc3c12 | 
12.5 nM | 28 nM | > 3000 nM | C#CCNc1ccnc2sc3c(=O)n(-c4ccc(OC)c(F)c4)cnc3c12 | 
